Each block holds one compound with its values, some of them ahead of it.
Key:
[1] = Steady state volume of distribution was measured in mice after intravenous administration of 2 mg/kg; format: ADME, organism-based; parameters: dose 2 mg/kg, route intravenous; settings: mouse, in vivo, read-out: Vdss
Procedure, shortened: (§1)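 Mice given a single dose by ip (10 mg/kg), oral (20 mg/kg) or iv (2 mg/kg) route. Blood sampled over 24 h after dosing; plasma analysed for parent compound. PK parameters (Cmax, Tmax, AUC, T1/2, F, C0, Cl, Vdss) derived from plasma concentration-time profiles.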

[2] = Clearance at time 0 was measured in mice after intravenous administration of 2 mg/kg; format: ADME, organism-based; parameters: dose 2 mg/kg, route intravenous; settings: mouse, in vivo; procedure, shortened: as §1
[3] = Maximum time to attain Cmax in mice after intraperitoneal administration of 10 mg/kg; format: ADME, organism-based; parameters: dose 10 mg/kg, route intraperitoneal; settings: mouse, in vivo, ip; procedure, shortened: as §1
[4] = Bioavailability in mouse (dose 10 mg/kg i.p.); format: ADME, organism-based; settings: in vivo, ip; procedure, shortened: as §1
[5] = Half-life was measured in mice after intravenous administration of 2 mg/kg; format: ADME, organism-based; parameters: dose 2 mg/kg, route intravenous; settings: mouse, in vivo; procedure, shortened: as §1
[6] = Maximum plasma concentration in mice after oral administration of 20 mg/kg; format: ADME, organism-based; parameters: dose 20 mg/kg, route oral; settings: mouse; procedure, shortened: as §1
[7] = Maximum plasma concentration in mice after intraperitoneal administration of 10 mg/kg; format: ADME, organism-based; parameters: dose 10 mg/kg, route intraperitoneal; settings: mouse, ip; procedure, shortened: as §1
[8] = Area under concentration-time curve for the compound was measured in mice after oral administration of 20 mg/kg; format: ADME, organism-based; parameters: dose 20 mg/kg, route oral; settings: mouse, in vivo; procedure, shortened: as §1
[9] = Maximum time to attain Cmax in mice after oral administration of 20 mg/kg; format: ADME, organism-based; parameters: dose 20 mg/kg, route oral; settings: mouse, in vivo; procedure, shortened: as §1
[10] = Area under concentration-time curve for the compound was measured in mice after intraperitoneal administration of 10 mg/kg; format: ADME, organism-based; parameters: dose 10 mg/kg, route intraperitoneal; settings: mouse, in vivo, ip; procedure, shortened: as §1
[11] = Half-life was measured in mice after intraperitoneal administration of 10 mg/kg; format: ADME, organism-based; parameters: dose 10 mg/kg, route intraperitoneal; settings: mouse, in vivo, ip; procedure, shortened: as §1
[12] = Bioavailability in mouse (dose 20 mg/kg p.o.); format: ADME, organism-based; settings: in vivo, po; procedure, shortened: as §1
[13] = Concentration at time 0 was measured in mice after intravenous administration of 2 mg/kg; format: ADME, organism-based; parameters: dose 2 mg/kg, route intravenous; settings: mouse, in vivo; procedure, shortened: as §1
[14] = Area under concentration-time curve for the compound was measured in mice after intravenous administration of 2 mg/kg; format: ADME, organism-based; parameters: dose 2 mg/kg, route intravenous; settings: mouse, in vivo; procedure, shortened: as §1
[15] = Bioavailability in mouse (dose 2 mg/kg i.v.); format: ADME, organism-based; settings: in vivo, iv; procedure, shortened: as §1
[16] = Half-life was measured in mice after oral administration of 20 mg/kg; format: ADME, organism-based; parameters: dose 20 mg/kg, route oral; settings: mouse, in vivo; procedure, shortened: as §1
Thymidine phosphorylase [17] = molecular target: Thymidine phosphorylase (Escherichia coli K-12, UniProt P07650); assay: Inhibitory concentration against thymidine phosphorylase of Escherichia coli
Chain of Thymidine phosphorylase (Escherichia coli K-12, UniProt P07650) (P07650 whole entry): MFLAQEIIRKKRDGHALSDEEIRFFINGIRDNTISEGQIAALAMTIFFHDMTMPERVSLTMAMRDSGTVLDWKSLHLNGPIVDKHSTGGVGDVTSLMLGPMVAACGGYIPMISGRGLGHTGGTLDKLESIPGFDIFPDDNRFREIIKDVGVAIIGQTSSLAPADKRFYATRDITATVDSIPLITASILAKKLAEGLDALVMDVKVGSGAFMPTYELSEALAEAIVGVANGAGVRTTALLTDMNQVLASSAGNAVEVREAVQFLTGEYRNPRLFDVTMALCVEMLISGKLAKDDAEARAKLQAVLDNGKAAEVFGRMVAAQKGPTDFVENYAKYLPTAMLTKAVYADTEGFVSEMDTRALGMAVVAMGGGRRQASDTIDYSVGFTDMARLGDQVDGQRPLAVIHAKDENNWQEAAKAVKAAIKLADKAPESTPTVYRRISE

Thymidine phosphorylase [18] = molecular target: T1, Thymidine phosphorylase (Homo sapiens, UniProt P19971); assay: Inhibitory concentration against human thymidine phosphorylase
T1 sequence (P19971 whole entry): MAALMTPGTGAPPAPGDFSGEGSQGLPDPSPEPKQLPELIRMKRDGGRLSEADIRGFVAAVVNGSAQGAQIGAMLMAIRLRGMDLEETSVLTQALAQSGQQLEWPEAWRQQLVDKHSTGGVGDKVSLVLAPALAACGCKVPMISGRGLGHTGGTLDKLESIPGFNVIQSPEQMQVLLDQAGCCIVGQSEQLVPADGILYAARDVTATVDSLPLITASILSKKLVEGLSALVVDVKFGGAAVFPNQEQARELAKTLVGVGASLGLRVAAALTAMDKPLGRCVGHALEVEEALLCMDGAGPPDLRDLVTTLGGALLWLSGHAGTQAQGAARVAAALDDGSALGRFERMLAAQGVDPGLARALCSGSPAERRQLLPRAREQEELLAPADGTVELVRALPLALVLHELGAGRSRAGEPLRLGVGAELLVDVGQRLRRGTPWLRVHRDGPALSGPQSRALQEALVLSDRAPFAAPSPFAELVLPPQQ

[19] = Maximum concentration was measured in mice after intraperitoneal administration of 10 mg/kg; format: ADME, organism-based; parameters: dose 10 mg/kg, route intraperitoneal; settings: mouse, in vivo, ip; procedure, shortened: as §1

- Vd [1]: 1.3 L/kg
- clearance [2]: > 72 mL/min/kg
- Tmax [3]: 5 min
- bioavailability [4]: 103%
- half-life [5]: 12 min
- Cmax [6]: 350 ng/mL
- Cmax [7]: 5080 ng/mL
- AUC [8]: 0.968 µg/h/mL
- Tmax [9]: 60 min
- AUC [10]: 1.505 µg/h/mL
- half-life [11]: 60 min
- bioavailability [12]: 33%
- C0 [13]: 3750 ng/mL
- AUC [14]: 0.292 µg/h/mL
- F [15]: Not Active
- half-life [16]: 132 min
SMILES: Nc1[nH]cc[n+]1Cc1[nH]c(=O)[nH]c(=O)c1Br

- IC50 (Thymidine phosphorylase [17]): 6.6 µM
- IC50 (Thymidine phosphorylase [18]): 181 µM
SMILES: O=c1[nH]c(Cn2cnc([N+](=O)[O-])c2)c(Br)c(=O)[nH]1

- IC50 (Thymidine phosphorylase [17]): 6.5 µM
SMILES: Nc1c[n+](Cc2nc(O)nc(O)c2Br)c[nH]1

- IC50 (Thymidine phosphorylase [17]): 7 µM
- IC50 (Thymidine phosphorylase [18]): 200 µM
SMILES: O=c1[nH]c(Cn2cnc([N+](=O)[O-])c2)c(Cl)c(=O)[nH]1

- IC50 (Thymidine phosphorylase [17]): 101 µM
- IC50 (Thymidine phosphorylase [18]): 143 µM
SMILES: Nc1c[n+](Cc2cc(O)nc(O)n2)c[nH]1

- IC50 (Thymidine phosphorylase [17]): 13.8 µM
- IC50 (Thymidine phosphorylase [18]): 500 µM
SMILES: O=[N+]([O-])c1cn(Cc2cc(O)nc(O)n2)cn1

- IC50 (Thymidine phosphorylase [17]): 7.3 µM
SMILES: Nc1c[n+](Cc2nc(O)nc(O)c2Cl)c[nH]1

- Vd [1]: 2.1 L/kg
- clearance [2]: > 72 mL/min/kg
- Tmax [3]: 4.98 min
- bioavailability [4]: > 100%
- Cmax [19]: 4450 ng/mL
- half-life [5]: 6 min
- Cmax [6]: 391 ng/mL
- AUC [8]: 0.99 µg/h/mL
- Tmax [9]: 60 min
- AUC [10]: 1.658 µg/h/mL
- half-life [11]: 48 min
- bioavailability [12]: 52%
- C0 [13]: 942 ng/mL
- AUC [14]: 0.19 µg/h/mL
- F [15]: Not Active
- half-life [16]: 102 min
SMILES: Cl.N=C1CCCN1Cc1[nH]c(=O)[nH]c(=O)c1Cl [TIPIRACIL HYDROCHLORIDE]
